An excerpt weighted towards active compounds, which were near 3.9% of everything screened.
CHO parental Ca – ATP-evoked calcium signal inhibitors, parental CHO, primary screen, counter-screen for OX1R antagonist project, cell-based, fluorescence, Fluo-8 calcium dye; parental CHO-K1, ATP-induced calcium, Fluo-8 fluorescence; inhibition, % at 5.6 µM; 330,000 compounds, 0.63% hits;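 active means inhibition above that plate's mean sample inhibition plus 3 SD, cut at about 26% in these data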;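 further: 0% = ATP-challenged DMSO wells and 100% = DMSO wells without ATP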
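Assay system: untransfected parental CHO cell line. Also added: ATP agonist challenge. Dosing: one dose, 5.6 µM nominal. Measured by: Fluo-8 fluorescence. Read-out: % inhibition. Benchmarks: ATP wells versus no-ATP DMSO wells. Repeats: no replicates.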
TAAR1 agonist – human TAAR1 agonists, primary screen, Fluo-8 calcium fluorescence, CHO RD-HGA16 cells; activation, % at 3 µM; 360,000 compounds, 0.99% hits; vehicle wells 0%, saturating PEA agonist 100%; AID 624467, 2012; Trace amine-associated receptor 1 (Homo sapiens), Q96RJ0;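 active means activation above the mean activation of all test compounds in the run plus 3 SD, cut at about 38% in these data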
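Test system: RD-HGA16 (CHO) cells co-expressing Gα16 and hTAAR1; dosing: one-point dosing at 3 µM (nominal); timing: 17-24 h seeding, 75 min 37 °C dye, 30 min RT; signal: kinetic Fluo-8 calcium fluorescence; read-out basis: % activation relative to PEA EC100 response; controls: DMSO and PEA EC100; replicates: n 1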
OX1R antag-1 – antagonists of human orexin 1 receptor (OX1R); inhibition, % at 6.6 µM; AID 485270, 2010; 330,000 compounds, 1.8% hits; OX1R-expressing cells, FRET antagonist read-out; Orexin/Hypocretin receptor type 1 (Homo sapiens), O43613; in the data active means inhibition mostly above about 38%, no sharp cut-off; inactive means mostly below about 40%;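 further: 0% = agonist challenge alone and 100% = reference antagonist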
Target sequence (O43613 whole entry, looked up): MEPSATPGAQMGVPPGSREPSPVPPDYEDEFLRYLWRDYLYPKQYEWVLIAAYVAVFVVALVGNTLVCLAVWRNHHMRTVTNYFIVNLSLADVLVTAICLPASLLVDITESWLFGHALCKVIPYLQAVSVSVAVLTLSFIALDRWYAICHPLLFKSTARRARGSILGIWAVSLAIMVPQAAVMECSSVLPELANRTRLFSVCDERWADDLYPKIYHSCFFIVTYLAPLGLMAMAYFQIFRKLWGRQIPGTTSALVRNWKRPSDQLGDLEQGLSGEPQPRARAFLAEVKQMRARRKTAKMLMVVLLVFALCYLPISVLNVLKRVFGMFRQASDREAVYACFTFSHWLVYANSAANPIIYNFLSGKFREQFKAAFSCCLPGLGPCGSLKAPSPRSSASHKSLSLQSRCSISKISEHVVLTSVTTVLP
OX1R antag-2 – OX1R (HCRTR1) antagonists, primary screen, fluorescence, CHO/OX1R cells, Fluo-8 calcium, orexin A | Orexin/Hypocretin receptor type 1 (Homo sapiens), O43613 | AID 434989, 2010 | 330,000 compounds, 0.43% hits | inhibition, % at 5 µM | Fluo-8 calcium fluorescence;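 active means inhibition above its plate's threshold, mean inhibition of all tested compounds on the plate plus 3 SD, cut at about 37% in these data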;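 further: 0% = orexin A challenge wells and 100% = SB-334867-A antagonist wells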
TAAR1 antag – human TAAR1 antagonists, primary screen, Fluo-8 calcium fluorescence, CHO RD-HGA16 cells; Trace amine-associated receptor 1 (Homo sapiens), Q96RJ0; antagonist; inhibition, % at 3 µM; 360,000 compounds, 1.5% hits;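 active means inhibition above a per-plate cutoff, the mean inhibition of test compounds on that plate plus 3 SD, cut at about 49% in these data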;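 further: 0% = DMSO plus EC80 beta-PEA response and 100% = DMSO alone without agonist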
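Test system: RD-HGA16 CHO cells with stable hTAAR1 and Gα16 / Probe or stimulus: EC80 β-phenethylamine stimulus / Times: seeding 17-24 h prior, 75-min 37 °C, 30-min RT dye loading / Detection: Fluo-8 calcium-sensitive fluorescence / Read-out basis: % inhibition scaled between DMSO and EC80 PEA controls / Repeats: singlicate, one well per test compound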
* hit, by the source's call.

Screening CN1CCN(C(c2cccnc2)c2ccc3cccnc3c2O)CC1 (centres undefined) returned CHO parental Ca -30, OX1R antag-1 -4 and OX1R antag-2 -10.
Screening COc1ccc(S(=O)(=O)/N=C2\C=C(Nc3ccc(O)cc3)C(=O)c3ccccc32)cc1 returned CHO parental Ca -23, TAAR1 agonist 1, OX1R antag-1 28, OX1R antag-2 0 and TAAR1 antag 51*.
`CC1CCN(CCNC(=O)C2CCCN(S(=O)(=O)c3cccc4nsnc34)C2)CC1` (centres undefined) gave CHO parental Ca -21, TAAR1 agonist 1, OX1R antag-1 21, OX1R antag-2 -33 and TAAR1 antag -19.
For Cc1sc2ncnc(N3CCC(C(=O)NNC(=O)COc4ccccc4Cl)CC3)c2c1C the results were CHO parental Ca -5, TAAR1 agonist 11, OX1R antag-1 26, OX1R antag-2 10 and TAAR1 antag 43.
CN(C(=O)c1cccc(NC(=O)Cc2ccc(NC(=O)C3CCCN(C(=O)C4CCC4)C3)cc2)c1)C1CCCCC1 (centres undefined) was read as TAAR1 agonist 0 and TAAR1 antag 28.
COCCNC(=O)c1ccc(N2CC3CC(C2)c2cccc(=O)n2C3)c(NC(=O)c2ccc(C(C)(C)C)cc2)c1 (centres undefined) was read as TAAR1 agonist 0 and TAAR1 antag -7.
Screening CC(=O)c1c(C)n(-c2cccc(Cl)c2)c2ccc(O)cc12 returned CHO parental Ca -14, TAAR1 agonist 4, OX1R antag-1 26, OX1R antag-2 -18 and TAAR1 antag 51*.
`CC(C)C[C@H](NC(=O)c1cccs1)C(=O)N1CCC[C@H]1C(=O)NCc1ccccc1` gave TAAR1 agonist -1 and TAAR1 antag 0.
`O=C1NC(=O)/C(=C\c2ccc(Br)o2)S1` gave CHO parental Ca -5, TAAR1 agonist 5, OX1R antag-1 38*, OX1R antag-2 -21 and TAAR1 antag -10.
CC(C)C[C@H](NC(=O)C1CC1)C(=O)N1CCC[C@H]1C(=O)NCc1ccccc1 was read as TAAR1 agonist -1 and TAAR1 antag 2.
COc1ccc(C2C(C(C)=O)=C(C)N=c3s/c(=C\c4cc(C)n(C)c4C)c(=O)n32)c(OC)c1 (centres undefined) was read as CHO parental Ca 21, TAAR1 agonist 41*, OX1R antag-1 8, OX1R antag-2 22 and TAAR1 antag 30.
CC(=O)N1CCCc2cc(S(=O)(=O)N3CCCC(C(=O)Nc4cccc(C)c4)C3)ccc21 (centres undefined) was read as CHO parental Ca -7, TAAR1 agonist 3, OX1R antag-1 14, OX1R antag-2 -16 and TAAR1 antag 5.
Cc1cccc(CS(=O)(=O)c2nnc([C@H](Cc3ccccc3)NC(=O)OC(C)(C)C)o2)c1 was read as CHO parental Ca 67*, OX1R antag-1 17 and OX1R antag-2 57*.
Screening O=C(NC(c1ccccc1)c1ccsc1)C1CCN(Cc2ccccc2)CC1 (centres undefined) returned TAAR1 agonist 10 and TAAR1 antag 13.
For CC(=O)Nc1ccc(C(=O)N2CCCCC2c2cc(C(=O)NCc3ccc(F)cc3)no2)cc1 (centres undefined) the results were TAAR1 agonist 2 and TAAR1 antag -3.
For Cc1ccc2nc(C(C)O)[nH]c2c1 (centres undefined) the results were CHO parental Ca 45*, TAAR1 agonist 2, OX1R antag-1 11, OX1R antag-2 1 and TAAR1 antag -18.
CN(Cc1c(C(=O)N/N=C/c2ccccc2F)nnn1-c1nonc1N)c1ccccc1 was read as CHO parental Ca -5, TAAR1 agonist 3, OX1R antag-1 45, OX1R antag-2 36 and TAAR1 antag -7.
Cc1nc2ccccc2cc1OCc1ccccc1 was read as CHO parental Ca 37*, TAAR1 agonist 21, OX1R antag-1 27, OX1R antag-2 7 and TAAR1 antag 12.
`CC1=C(C(=O)OCc2ccccc2)C(c2ccccc2)NC(=O)N1CCCCCC(=O)O` (centres undefined) gave CHO parental Ca -19, TAAR1 agonist 5, OX1R antag-1 25, OX1R antag-2 -37 and TAAR1 antag 12.

Assay outcomes deposited in PubChem by The Scripps Research Institute Molecular Screening Center.
